For assay [1], the target named is T1, DNA repair nuclease/redox regulator APEX1 (Homo sapiens, UniProt P27695). As to the kind of experiment: Inhibition of human recombinant APE1 at 57 uM after 15 mins by fluorescence based HTS assay. Summed up:
(§1)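 APE1 inhibition was measured in the fluorescence-based qHTS format at up to 57 µM. IC50 is the average of three separate experiments.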

Assay [2] addresses T1, DNA repair nuclease/redox regulator APEX1. Nature of the assay: Inhibition of APE1 in human HeLa whole cell extract using […]-5'-AP-DNA as substrate assessed as activity remaining at 100 uM incubated for 15 mins prior to substrate addition measured after 5 mins by PAGE analysis relative to control. Summed up:
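HeLa whole cell extract (300 ng; KCl-extracted hypotonic lysate) was preincubated with inhibitor for 15 min at room temperature, at 100 µM or at 0–100 µM. Then 0.5 pmol 32P AP-DNA was added for 5 min at 37 °C. Samples were run on denaturing PAGE, and incision is reported relative to the no-inhibitor control, from three independent measurements.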

The target is the same in assay [3]. Nature of the assay: Inhibition of human recombinant APE1 after 15 mins by fluorescence based HTS assay. Summed up: as §1
The target is the same in assay [4]. Nature of the assay: Inhibition of recombinant APE1 using […]-5'-AP-DNA as substrate incubated for 15 mins prior to substrate addition measured after 5 mins by PAGE analysis.
For assay [5] the target is unchanged. As to the kind of experiment: Inhibition of APE1 in human HeLa cells assessed as accumulation of genomic AP sites […] after 24 hrs by aldehyde reactive probe-based assay relative to control. The format is cell-based. The gist of the method: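 HeLa cells at 80% confluency were exposed for 24 h at 37 °C to DMSO, 275 µM MMS, or 7.5 µM inhibitor, each alone, or to 275 µM MMS plus 7.5 µM inhibitor. Genomic DNA was isolated and adjusted to 100 ng/µL. 10 µL was labelled with aldehyde reactive probe (biotin-hydrazide reagent) and AP sites were quantified by kit. Samples ran in triplicate and were compared with a Student's t test.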

Each structure is given as a SMILES string. The source made the active and inactive calls. The calls are words filed in the database; no cut-off is given here.

As a reminder, the inhibition is the drop in the measured response relative to a control, in per cent. What is called IC50 is the concentration at which inhibition is half-maximal.

T1 sequence (P27695 whole entry): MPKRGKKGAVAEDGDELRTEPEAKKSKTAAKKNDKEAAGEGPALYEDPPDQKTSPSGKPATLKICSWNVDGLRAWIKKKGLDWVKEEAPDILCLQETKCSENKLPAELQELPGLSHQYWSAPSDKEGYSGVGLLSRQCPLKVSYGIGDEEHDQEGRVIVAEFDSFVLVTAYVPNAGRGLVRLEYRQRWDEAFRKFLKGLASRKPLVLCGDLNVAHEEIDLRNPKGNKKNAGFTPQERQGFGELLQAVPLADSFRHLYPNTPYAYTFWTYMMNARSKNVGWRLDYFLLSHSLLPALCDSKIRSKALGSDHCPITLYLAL

`CC(=O)Nc1sc2c(c1-c1nc3ccccc3s1)CCSC2`: the inhibition in assay [1] was 56%.
The same measure, in the same setting: the same measure for `CC(=O)Nc1sc2c(c1C(=O)O)CCNC2`: 29%; for `CC(=O)Nc1sc2c(c1-c1ncco1)CCNC2`: 45%.
As to `CC(=O)Nc1sc2c(c1-c1nc3ccccc3s1)CCNC2`, the Activity in assay [2] came to 1.4%. Further, the values for the IC50 in assay [3] and in assay [4] were 2.9 µM and 5 µM, respectively.
For the molecule `O=C(O)c1cc2cccc([N+](=O)[O-])c2[nH]1`, the inhibition in assay [1] was 40%.
As to `CC(=O)Nc1sc2c(c1-c1nc3ccccc3s1)CCN(C(=O)OC(C)(C)C)C2`, in assay [3], the IC50 is greater than 57 µM.
As for `CC(=O)Nc1sc2c(c1-c1nc3ccccc3s1)CCS(=O)(=O)C2`, the inhibition in assay [1] came to 29%.
`O=C(O)c1sc2c(c1-c1nc3ccccc3s1)CCNC2`: the IC50 in assay [3] was greater than 57 µM.
Regarding `CC(=O)Nc1cc2c(s1)CNCC2`, the inhibition in assay [1] was 47%.
As to `CC(=O)Nc1sc2c(c1-c1cccc3ccccc13)CCNC2`, in assay [3], the IC50 was greater than 57 µM.
For the molecule `CC(=O)Nc1sc2c(c1-c1nc3ccccc3s1)CNCC2`, in assay [1], the inhibition stood at 31%.
Consider `CCCCC(=O)Nc1sc2c(c1-c1nc3ccccc3s1)CCN(C(C)C)C2`, for which the IC50 in assay [3] was determined as 9.1 µM.
As to `CC(=O)Nc1sc2c(c1-c1nc3ccccc3s1)CCN(C)C2`, the Activity in assay [2] is 26%. The IC50 in assay [3] was 3.8 µM; in assay [4] it was 5 µM.
Regarding `CC(=O)Nc1sc2c(c1-c1cccs1)CCNC2`, the inhibition in assay [1] stood at 34%.
`O=C(Nc1sc2c(c1-c1nc3ccccc3s1)CCNC2)C1CC1`: the IC50 in assay [3] was 6 µM.
For `CC(=O)Nc1sc2c(c1-c1cc3ccccc3s1)CCNC2`, the inhibition in assay [1] came out at 23%.
On to `CC(=O)Nc1sc2c(c1-c1nccs1)CCNC2`, for which, in assay [1], the inhibition was found to be 55%.
Still for that read-out and setting: to `CC(=O)Nc1sc2c(c1-c1nc3ccccc3s1)CCOC2` belongs 41%.
For `c1ccc2sc(-c3csc4c3CCNC4)nc2c1`, the IC50 in assay [3] is 25.2 µM.
In the case of `CC(C)N1CCc2c(sc(NC(=O)c3ccccc3)c2-c2nc3ccccc3s2)C1`, the inhibition in assay [1] came out at 57%.
Consider `O=C(Nc1sc2c(c1-c1nc3ccccc3s1)CCNC2)C(F)F`, for which the Activity in assay [2] is 38%. The IC50 was determined as 3.8 µM in assay [3] and 4 µM in assay [4].
For `CC(=O)Nc1sc2c(c1C#N)CCN(C(C)C)C2`, in assay [1], the inhibition came to 31%.
Still for that read-out and setting: to `CC(C)N1CCc2c(sc(NC(=O)Cc3ccccc3)c2-c2nc3ccccc3s2)C1` belongs 53%.
For the molecule `CC(=O)Nc1sc2c(c1-c1nc3ccccc3s1)CCCN(C(C)C)C2`, in assay [2], the Activity was 14%. For the same molecule, the IC50 was 12.9 µM in assay [3] and 14 µM in assay [4].
Taken in the same sequence, the figures for `CC(=O)Nc1sc2c(c1-c1nc3ccccc3o1)CCN(C(C)C)C2` were 12%, 20.4 µM and 13 µM.
For the molecule `CC(C)N1CCc2c(sc(N)c2-c2nc3ccccc3s2)C1`, in assay [1], the inhibition is 40%.
Take `O=C(CCc1ccccc1)Nc1sc2c(c1-c1nc3ccccc3s1)CCNC2`: in assay [3], the IC50 was greater than 57 µM.
Same read-out and setting: to `COC(=O)c1sc2c(c1-c1nc3ccccc3s1)CCNC2` belongs greater than 57 µM; to `CC(=O)Nc1sc2cnccc2c1-c1nc2ccccc2s1`, greater than 57 µM.
Turning to `CC(=O)Nc1sc2c(c1-c1nc3ccccc3s1)CCN(C(C)C)CC2`, the Activity in assay [2] turned out to be 1.1%. Moreover, the values for the IC50 in assay [3] and in assay [4] were 17.6 µM and 13 µM, respectively.
In the case of `CC(=O)Nc1sc2c(c1-c1csc3ccccc13)CCNC2`, the IC50 in assay [3] was greater than 57 µM.
For `CC(C)(C)C(=O)Nc1sc2c(c1-c1nc3ccccc3s1)CCNC2`, in assay [3], the IC50 was greater than 57 µM.
On the same count and under the same terms, the same measure for `C#CCCC(=O)Nc1sc2c(c1-c1nc3ccccc3s1)CCNC2`: 12 µM.
Regarding `CC(=O)Nc1sc2c(c1Br)CCNC2`, the inhibition in assay [1] worked out at 30%.
The same measure, in the same setting: the same measure for `O=C(Nc1sc2c(c1-c1nc3ccccc3s1)CCNC2)C1CCCC1`: 55%.
Consider `Cc1noc(Nc2sc3c(c2-c2nc4ccccc4s2)CCNC3)n1`, for which the IC50 in assay [3] was 18.2 µM.
For the molecule `Cc1nnc(-c2sc3c(c2-c2nc4ccccc4s2)CCNC3)o1`, the IC50 in assay [3] is greater than 57 µM.
As for `O=C(Nc1sc2c(c1-c1nc3ccccc3s1)CCNC2)C(F)(F)F`, the half-inhibitory concentration (IC50) in assay [3] was found to be 17.6 µM.
As to `CC(=O)Nc1sc2c(c1-c1nc(-c3ccccc3)cs1)CCN(C(C)C)C2`, the Activity in assay [2] came out at 15%. Moreover, the IC50 in assay [3] amounted to 2.9 µM; in assay [4], 3 µM.
As for `CC(=O)Nc1sc2c(c1-c1cc3ccccc3o1)CCNC2`, in assay [1], the inhibition came to 66%.
For `CC(=O)Nc1sc2c(c1-c1nc3ccccc3s1)CN(C(C)C)C2`, in assay [2], the Activity was determined as 57%. The concentration for half-maximal inhibition (IC50) came out at 3.1 µM in assay [3] and 4 µM in assay [4].
On to `CC(=O)Nc1sc2c(c1-c1nc3ccccc3s1)CCN(Cc1ccccc1)C2`, for which the inhibition in assay [1] was determined as 41%.
Regarding `Cc1noc(-c2sc3c(c2-c2nc4ccccc4s2)CCNC3)n1`, the IC50 in assay [3] is greater than 57 µM.
Take `CC(=O)Nc1sc2c(c1-c1ccccc1)CCNC2`: in assay [1], the inhibition was found to be 42%.
On the same count and under the same terms, to `CC(=O)Nc1sc2c(c1-c1ccco1)CCNC2` belongs 41%; to `C#CCCC(=O)Nc1sc2c(c1-c1nc3ccccc3s1)CCN(C(C)C)C2`, 57%.
Consider `CC(C)N1CCc2c(sc(NC(=O)C3CCCCC3)c2-c2nc3ccccc3s2)C1`, for which the IC50 in assay [3] worked out at 8.3 µM.
On the same count and under the same terms, the same measure for `Cc1nnc(Nc2sc3c(c2-c2nc4ccccc4s2)CCNC3)o1`: 19 µM.
In the case of `CC(=O)Nc1sc2c(c1-c1nc3ccccc3s1)CCN(C(C)=O)C2`, the inhibition in assay [1] turned out to be 59%.
In the case of `CC(C)N1CCc2c(sc(NC(=O)C(F)F)c2-c2nc3ccccc3s2)C1`, in assay [3], the IC50 came to 5.3 µM.
Take `COC(=O)Nc1sc2c(c1-c1nc3ccccc3s1)CCNC2`: in assay [3], the IC50 turned out to be 11.1 µM.
Still for that read-out and setting: the same measure for `CC(=O)Nc1sc2c(c1-c1cc3ccccc3[nH]1)CCNC2`: greater than 57 µM.
For the molecule `COS(C)(=O)=O`, the inhibition result in assay [5] is “Active”.

For the origin of these results see ChEMBL document CHEMBL2057080, “Synthesis, biological evaluation, and structure-activity relationships of a novel class of apurinic/apyrimidinic endonuclease 1 inhibitors” (J Med Chem, 2012).
